Source: PubChem BioAssay
SENP7 inh: SENP7 protease inhibitors, primary screen, biochemical, luminescence, uHTS. inhibition, % at 5 µM. Sentrin-specific protease 7 (Homo sapiens), Q9BQF6. AID 434973, 2010. recombinant SENP7, Z-RLRGG-aminoluciferin luminescence, 40 min. 1.5% of 330,000 active;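 active = inhibition above about 50% at the single test dose, limit read from the data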
Apaf-1 inh: inhibitors of human Apaf-1 apoptosome, primary screen, biochemical, DEVD-Rh110 fluorescence, uHTS; reconstituted apoptosome caspase-3 activity; 0.71% of 330,000 active; inhibition, % at 20 µM; active = inhibition of at least 40% at 20 µM
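System – cell-free apoptosome with Apaf-1, procaspase-3 and caspase-9 · Buffer or medium – pH 7.5 Hepes buffer with CHAPS, BSA, DTT · Also added – cytochrome c with DEVD-Rh110 · Times – 30 min compound preincubation, 50 min activation, room temperature · Technique – Rh110 fluorescence intensity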
SENP6 inh: SENP6 protease inhibitors, primary screen, biochemical, luminescence, uHTS | Sentrin-specific protease 6 (Homo sapiens), Q9GZR1 | Recombinant SENP6 catalytic domain, aminoluciferin luminescence | inhibition, % at 10 µM | 1.8% of 330,000 active;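 active = inhibition above about 50% at the single tested dose, limit read from the data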
Target sequence (Q9GZR1 628-1112 limits assumed): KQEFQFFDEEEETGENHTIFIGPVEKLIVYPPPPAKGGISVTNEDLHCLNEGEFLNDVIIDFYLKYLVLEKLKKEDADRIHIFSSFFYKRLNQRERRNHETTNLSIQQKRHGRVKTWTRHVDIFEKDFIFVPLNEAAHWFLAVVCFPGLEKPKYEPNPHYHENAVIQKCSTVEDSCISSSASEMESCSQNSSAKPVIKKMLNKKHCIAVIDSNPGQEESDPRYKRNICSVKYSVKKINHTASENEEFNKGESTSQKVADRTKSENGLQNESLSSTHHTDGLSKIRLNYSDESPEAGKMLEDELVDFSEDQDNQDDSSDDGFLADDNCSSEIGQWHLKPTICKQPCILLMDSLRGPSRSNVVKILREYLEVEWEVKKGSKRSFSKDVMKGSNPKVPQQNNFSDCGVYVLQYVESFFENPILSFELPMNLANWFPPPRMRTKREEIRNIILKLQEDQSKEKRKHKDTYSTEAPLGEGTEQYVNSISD
SENP8 block-1: human SENP8 protease inhibitors, primary screen, biochemical, fluorescence, Nedd8 protein substrate, uHTS. Sentrin-specific protease 8 (Homo sapiens), Q96LD8. recombinant SENP8. inhibition, % at 20 µM. 0.64% of 360,000 active; in the data active = inhibition mostly above about 40%, no sharp cut-off; inactive = mostly below about 27%
Target sequence (Q96LD8 whole entry, looked up): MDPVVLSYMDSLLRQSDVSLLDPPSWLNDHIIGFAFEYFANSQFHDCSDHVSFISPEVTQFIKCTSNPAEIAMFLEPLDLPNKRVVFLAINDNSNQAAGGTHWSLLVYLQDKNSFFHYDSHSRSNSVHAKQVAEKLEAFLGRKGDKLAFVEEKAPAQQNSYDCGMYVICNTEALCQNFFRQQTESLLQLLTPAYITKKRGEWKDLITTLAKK
UBC13 inh: UBC13 polyubiquitin chain formation inhibitors, primary screen, biochemical, TR-FRET, uHTS | inhibition, % at 20 µM | Ubiquitin-conjugating enzyme E2 N (Homo sapiens), P61088 | 0.47% of 330,000 active | AID 485273, 2010; in the data active = inhibition above about 45%, passing the limit was not always enough
SENP8 block-2: SENP8 protease inhibitors, primary screen, biochemical, luminescence; purified SENP8, Z-RLRGG-aminoluciferin cleavage; inhibition, % at 10 µM; 1.2% of 330,000 active; AID 2540, 2010; in the data active = inhibition above about 50%
SENP8 conf: SENP8 protease inhibitors, retest, confirmation, biochemical, luminescence, single concentration; shares compounds with SENP7 inh; 40% of 6,200 active; inhibition, % at 12.5 µM; Recombinant SENP8, Z-RLRGG-aminoluciferin luminescence, 60 min;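 active = mean inhibition across replicates above about 50%, limit read from the data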
SENP6 conf: SENP6 protease inhibitors, confirmation, biochemical, luminescence, single concentration | shares compounds with SENP7 inh | recombinant SENP6, Z-RLRGG-aminoluciferin luminescence | inhibition, % at 12.5 µM | 58% of 6,200 active | AID 488915, 2010
SENP7 conf: SENP7 protease inhibitors, retest, confirmation, biochemical, luminescence, single concentration; shares compounds with SENP7 inh; recombinant SENP7, Z-RLRGG-aminoluciferin luminescence, 40 min; inhibition, % at 12.5 µM; 69% of 6,200 active; AID 488917, 2010
Casp3 SENP sel: caspase-3 protease inhibitors, confirmation, selectivity assay for SENP inhibitor project, biochemical, single concentration | shares compounds with SENP7 inh | purified caspase-3, Z-DEVD-aminoluciferin luminescence, 60 min | inhibition, % at 12.5 µM | 60% of 6,200 active | AID 488918, 2010;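 active = mean inhibition above about 50%, limit read from the data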
SENP luc ctr: interferes with luciferase luminescence in SENP counter-screen; Pre-incubated SENP8/Z-RLRGG-aminoluciferin, luciferase luminescence interference; 39% of 6,200 active; shares compounds with SENP7 inh; inhibition, % at 12.5 µM; AID 488919;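 active = mean inhibition above about 50% when retested at one dose, limit read from the data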
Large screens that a line does not name were inactive (follow-up assays come after a bar, where shown). The list is not random: actives were taken first. Their share in the collection is about 3.1%.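 Rule for the calls, unless noted: active = mean inhibition above about 50% in the one-dose retest (limit read from the data); inactive = the rest.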

N#C/C(=N\Nc1ccc(Cl)c(Cl)c1)C(=O)C1CC1	SENP7 inh 76.7, SENP6 inh 96.3, SENP8 block-2 93.3 | SENP8 conf 91.5 | SENP6 conf 98.4 | SENP7 conf 100.3 | Casp3 SENP sel 86.8 | SENP luc ctr inactive
C=CCNC(=O)c1cc(Cl)ccn1	SENP7 inh 89 | SENP8 conf inactive | SENP6 conf inactive | SENP7 conf inactive | Casp3 SENP sel inactive | SENP luc ctr inactive
Cc1cccc(NC(=O)c2cccc(OC(=S)N3CCOCC3)c2)c1	none
Cc1cccn2cc(-c3ccccc3)nc12	SENP7 inh 69, SENP6 inh 74, SENP8 block-2 53 | SENP8 conf inactive | SENP6 conf 71 | SENP7 conf 93 | Casp3 SENP sel 85 | SENP luc ctr 70
COc1ccccc1/C=C/C=NC1C(=O)N(c2ccccc2)[N+](C)=C1C (stereo not drawn)	none
O=C(/C=C/c1ccc(O)c(O)c1)NC(=O)c1ccccc1O	SENP7 inh 59, SENP6 inh 74, SENP8 block-2 69 | SENP8 conf inactive | SENP6 conf 64 | SENP7 conf 90 | Casp3 SENP sel inactive | SENP luc ctr 74
Nc1ccc(O)c2c(=O)cc(-c3ccccc3Cl)oc12	SENP6 inh 60.4, SENP8 block-2 52.7 | SENP8 conf inactive | SENP6 conf inactive | SENP7 conf inactive | Casp3 SENP sel inactive | SENP luc ctr inactive
CCOC(=O)c1sc(Nc2ccccc2Cl)nc1C	SENP6 inh 63 | SENP8 conf inactive | SENP6 conf inactive | SENP7 conf 73 | Casp3 SENP sel inactive | SENP luc ctr inactive
O=C(Nc1nc2ccccc2[nH]1)c1ccccc1O	SENP7 inh 92, SENP6 inh 88, SENP8 block-2 82 | SENP8 conf inactive | SENP6 conf 80 | SENP7 conf 64 | Casp3 SENP sel 92 | SENP luc ctr inactive
Cc1cc(Cl)ccc1C(O)c1ncc(-c2cccc(C(F)(F)F)c2)[nH]1 (stereo not drawn)	none (no result: SENP7 inh, Apaf-1 inh, SENP6 inh, UBC13 inh, SENP8 block-2)
O=C1NC[C@H](CCCCN2C[C@H](Cc3ccc(O)cc3)N(CCc3ccc(O)cc3)C(=O)C2=O)N(CC2CCCCC2)C1=O	none (no result: SENP7 inh, Apaf-1 inh, SENP6 inh, UBC13 inh, SENP8 block-2)
O=C(Nc1ccc(N2CCCC2)cc1)c1cccc(F)c1	SENP7 inh 93, SENP6 inh 94, SENP8 block-2 89 | SENP8 conf 87 | SENP6 conf 86 | SENP7 conf 96 | Casp3 SENP sel 80 | SENP luc ctr 75
Cc1ccc(S(=O)(=O)N2CCOCC2)cc1C(=O)NCCCN1CCCC1=O	none (no result: SENP7 inh, Apaf-1 inh, SENP6 inh, UBC13 inh, SENP8 block-2)
COC(=O)c1c(NC(=O)c2ccc(C(=O)c3ccccc3)cc2)sc2c1CC(C)(C)NC2(C)C	none (no result: SENP7 inh, Apaf-1 inh, SENP6 inh, UBC13 inh, SENP8 block-2)
CN1CCN(C(=O)CCCN2C(=O)/C(=C/c3cccc(Br)c3)SC2=S)CC1	SENP6 inh 52.2 | SENP8 conf inactive | SENP6 conf inactive | SENP7 conf inactive | Casp3 SENP sel inactive | SENP luc ctr inactive
Cn1cccc1C(=O)NCCc1ccccc1	SENP7 inh 57, SENP6 inh 67 | SENP8 conf inactive | SENP6 conf inactive | SENP7 conf 80 | Casp3 SENP sel 83 | SENP luc ctr 59
CSc1ncccc1C(=O)OCC(=O)c1cc(C)n(C)c1C	SENP6 inh 54 | SENP8 conf inactive | SENP6 conf inactive | SENP7 conf 82 | Casp3 SENP sel 73 | SENP luc ctr inactive
CCC(=O)NC(c1ccc(C)cc1)c1cc(Cl)c2cccnc2c1O (stereo not drawn)	none
COc1ccccc1CNC(=O)c1c(N)n(CCCN2CCOCC2)c2nc3ccccc3nc12	none (no result: SENP7 inh, Apaf-1 inh, SENP6 inh, UBC13 inh, SENP8 block-2)
O=C1NC(=S)SC1=Cc1ccccn1	none (no result: SENP7 inh, Apaf-1 inh, SENP6 inh, UBC13 inh, SENP8 block-2)
CCOC(=O)C1CCCN(C(=O)Cc2ccc(OC)c(OC)c2)CC1 (stereo not drawn)	none (no result: SENP7 inh, Apaf-1 inh, SENP6 inh, UBC13 inh, SENP8 block-2)
O=C(Cc1ccc2c(c1)OCCO2)Nc1cc(C(F)(F)F)ccc1N1CCOCC1	none
Cc1cnc(NC(=O)c2sc3ccccc3c2Cl)s1	SENP7 inh 84, SENP6 inh 80, SENP8 block-2 66 | SENP8 conf inactive | SENP6 conf inactive | SENP7 conf 53 | Casp3 SENP sel inactive | SENP luc ctr inactive
CCCS(=O)(=O)NC(=O)C1(C)CCCN(C(=O)c2cc3ccccc3s2)C1 (stereo not drawn)	none (no result: SENP7 inh, Apaf-1 inh, SENP6 inh, UBC13 inh, SENP8 block-2)
O=S1(=O)c2ccc(Br)cc2N2CC[C@H](C2)N1Cc1ccc(Cl)cc1	none (no result: SENP7 inh, Apaf-1 inh, SENP6 inh, UBC13 inh, SENP8 block-2)
O=C(COc1ccccc1)NC(=S)Nc1cccc2c(O)cccc12	none (no result: SENP7 inh, Apaf-1 inh, SENP6 inh, UBC13 inh, SENP8 block-2)
O=C(O)c1ccc(N/N=C/c2cc3ccccc3nc2Cl)cc1	none
CC(C)Oc1ccc(NC(=O)Oc2ccccc2)cc1	SENP6 inh 88, SENP8 block-2 80 | SENP8 conf inactive | SENP6 conf 100 | SENP7 conf 103 | Casp3 SENP sel 98 | SENP luc ctr 94
COC(=O)Nc1nnc(-c2ccccc2Cl)s1	SENP7 inh 71.7, SENP6 inh 75.7 | SENP8 conf 56.9 | SENP6 conf 55.7 | SENP7 conf 83.3 | Casp3 SENP sel inactive | SENP luc ctr inactive
CCOC(=O)c1sc(NC(=O)c2ccccc2OC)nc1C	SENP7 inh 102, SENP6 inh 97, SENP8 block-2 98 | SENP8 conf 80 | SENP6 conf 70 | SENP7 conf 99 | Casp3 SENP sel 63 | SENP luc ctr inactive
